Screening data: PubChem, several laboratories
Sampled rows, rich in hits. Any-hit rate of the full collection: about 1.5%.
STAT1 inh: inhibitors of IFN-gamma induced STAT1 signaling | NIH 3T3 STAT1-luciferase reporter, luminescence | inhibition, % at 5.5 µM | 200,000 compounds, 0.35% hits | AID 920;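 active means inhibition above a set limit, the mean inhibition across all tested compounds plus 3 SD, cut at about 34% in these data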;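 further: 0% = IFN-gamma with DMSO and 100% = IFN-gamma with 300 µM nifuroxazide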
Platelet DG rel: platelet dense granule release activity | inhibition, %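 (compounds screened at 7.5 µM in platelet-rich plasma)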 | human platelet-rich plasma, SFLLRN dense granule ATP release, luminescence | 300,000 compounds, 0.22% hits;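 active means mean replicate score, as percent of positive control, at or above 50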
PPC-1+TRAIL kill: kills PPC-1 cancer cells in the presence of TRAIL. cell killing (% activity), % at 4 µM or 5 µM. 220,000 compounds, 0.41% hits. PPC-1 cells + TRAIL, ATPLite viability luminescence;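 active means cell killing above 50% in the first pass at 4 µM, then a duplicate retest at 5 µM averaging 50% or more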;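 further: plate controls were cells with TRAIL plus DMSO for no effect and medium-only wells lacking cells for full effect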
Hep lipid drop: modulators of hepatic lipid droplet formation; AML12 mouse hepatocytes, oleate lipid droplets, BODIPY imaging; inhibition, % at 6.5 µM; 240,000 compounds, 0.4% hits; AID 1656;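 active means lipid droplet intensity inhibited by at least 50%, with more than 500 cells counted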
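Technique: fluorescence imaging, 20x objective, two fields per well / Assay system: AML12 hepatocytes (mouse) / Measure: % inhibition of lipid droplet signal / Doses: 6.5 µM single-point dosing / Incubation: overnight exposure / Reagent: 100 µM oleic acid challenge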
STAT3 inh-1: STAT3 signaling inhibition | inhibition, % at 5.5 µM | AID 862 | 190,000 compounds, 0.89% hits | U3A cells, IL-6 STAT3-luciferase reporter, luminescence; host cell line lacks STAT1;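 active means inhibition above the mean inhibition across all screened compounds plus 3 SD, cut at about 44% in these data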;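 further: 0% = DMSO only wells and 100% = 100 µM nifuroxazide control wells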
TAG inh: inhibitors of triacylglycerol accumulation; H9c2 cells, Nile Red lipid (TAG) fluorescence; cells loaded with 200 µM oleic acid; inhibition, % at 12.5 µM; 230,000 compounds, 0.66% hits;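 active means pattern-corrected inhibition of lipid staining of at least 50% with the nuclear-stain viability signal not falling by more than 50%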;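 further: 0% = DMSO wells and 100% = triacsin C control wells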
STAT3 inh-2: confirmation of STAT3 signaling inhibitors. AID 1265. 1,200 compounds, 45% hits. shares compounds with STAT3 inh-1. inhibition, % at 5.7 µM. U3A cells, IL-6 STAT3 luciferase reporter, luminescence; cell line lacks STAT1;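 active means inhibition above the hit cutoff computed for the primary STAT3 screen, cut at about 44% in these data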;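 further: 0% = IL-6 plus DMSO and 100% = IL-6 plus nifuroxazide control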
NFkB inh STAT3ct: NF-kappaB inhibition in STAT3 inhibitor counter-screen; shares compounds with STAT3 inh-1; HEK293T NF-kB luciferase reporter, TNF-alpha induced; inhibition, % at 5.7 µM; 1,200 compounds, 36% hits; AID 1308;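 active means inhibition above the mean of solvent-only control wells plus 3 SD, cutoff set per campaign, cut at about 13% in these data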;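 further: 0% = TNF-alpha with DMSO and 100% = TNF-alpha with MG high control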
STAT1 inh STAT3c: inhibits STAT1, counter-screen to STAT3 inhibitors; NIH 3T3 STAT1-luciferase reporter, IFN-gamma induced, luminescence; shares compounds with STAT3 inh-1; inhibition, % at 5.7 µM; 1,200 compounds, 27% hits;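 active means inhibition above the mean plus 3 SD of solvent-only control wells, limit set per screening run, cut at about 16% in these data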;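 further: 0% = DMSO with IFN-gamma and 100% = nifuroxazide control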
* hit, by the source's call; . = no result given.

SMILES | STAT1 inh | Platelet DG rel | PPC-1+TRAIL kill | Hep lipid drop | STAT3 inh-1 | TAG inh | STAT3 inh-2 | NFkB inh STAT3ct | STAT1 inh STAT3c
COc1ccc(-n2c(C)cc(-c3cn4cccc(C)c4n3)c2C)cc1 | -2 | 28 | 6 | -6 | 7 | 12 | . | . | .
C[C@@H]1CN([C@@H](C)CO)C(=O)CCCn2nncc2CO[C@@H]1CN(C)C(=O)Nc1ccc2c(c1)OCO2 | . | . | . | . | . | 2 | . | . | .
COCCNC(=O)C1(C)CCCN(C(=O)c2ccc(-c3ccccc3)cc2)C1 (stereo unspecified) | . | . | . | . | . | 2 | . | . | .
Cc1oc(-c2ccc3c(c2)OCCO3)cc1C(=O)O | 9 | 22 | 6 | . | 64* | . | 93* | 56* | 74*
Cc1ccccc1CN1C[C@H]2CON(C)[C@H]2C[C@H]1c1cccc(Br)c1 | . | . | . | . | . | -13 | . | . | .
Cc1ccc(CNC(=O)c2cc3c(C)nc4ccccc4c3o2)cc1 | 23 | 23 | 1 | -12 | 54* | -16 | 43 | 9 | 24*
c1ccc(-c2noc(-c3ccc4c(c3)OCO4)n2)cc1 | -1 | 24 | 44 | 24 | 66* | 0 | 27 | 6 | -63
Cc1ccccc1CC(=O)N1CCC(CCC(=O)NC2CC2)CC1 | . | . | . | . | . | 13 | . | . | .
COc1ccc(-c2c(N)cnc(C(=O)O)c2C)c(OCc2ccccc2)c1OC | . | . | . | . | . | -2 | . | . | .
O=C(COC(=O)c1cccs1)c1ccc2c(c1)OCCO2 | 17 | 22 | 42 | 6 | 54* | . | 19 | -6 | -40
Cc1cc(SCC(=O)Nc2ccccc2)nc(C)n1 | 6 | 25 | 7 | . | 12 | . | . | . | .
O=C(O)c1ccccc1/C=N/Nc1ccc(S(=O)(=O)N2CCOCC2)cc1[N+](=O)[O-] | . | -1 | -3 | 2 | . | -2 | . | . | .
COc1cc(CC(=O)OCC(=O)Nc2sccc2C(N)=O)cc(OC)c1OC | 32 | 1 | 9 | 0 | 58* | -8 | 55* | 12 | 22*
CN(C)c1nc(N)nc(CSc2nnnn2-c2ccc(Cl)cc2)n1 | . | . | . | . | . | 5 | . | . | .
O=S(=O)(c1ccc(Cl)nc1)N1CCC(Cc2ccccc2)CC1 | . | . | . | . | . | -8 | . | . | .
CCCOc1ccc(C(=O)Nc2ccc(Cl)cn2)cc1 | -2 | 6 | 30 | 15 | 56* | 0 | 22 | -19 | -105
CCOc1c(Cl)cc(CNc2ccc(S(N)(=O)=O)cc2)cc1OC | 17 | -6 | 27 | 14 | 12 | . | . | . | .
CN(C1=NS(=O)(=O)N=C(N(C)c2ccccc2)O1)c1ccccc1 | . | . | . | . | . | -6 | . | . | .
O=C(CN1CCC(c2nc3ccccc3s2)CC1)NCc1cccs1 | 12 | -3 | 12 | -12 | 46* | . | 28 | -1 | -1
COc1ccc(NC(=O)c2cc(S(=O)(=O)N3CCOCC3)cn2C)c(OC)c1 | . | 59* | . | 4 | . | -7 | . | . | .
O=S(=O)(NCc1ccncc1)c1ccc(Br)s1 | 31 | 6 | 35 | -4 | 83* | -40 | 80* | 27* | 27*
CCc1nc2ccc(C(=O)Nc3ccc(C(N)=O)cc3)cn2c1N(CCC(C)C)CCN(C)C | . | . | . | . | . | 34 | . | . | .
CC1(C)CC(=O)c2sc(NC(=O)C(C)(C)C)nc2C1 | -23 | 0 | 8 | 1 | -8 | 11 | . | . | .
Cc1ccc(Nc2ncc3c(=O)[nH][nH]c(=O)c3n2)cc1 | . | . | . | . | . | 6 | . | . | .
Cc1csc(SCC(=O)c2cc(C)n(Cc3cccs3)c2C)n1 | 40* | -4 | 30 | . | 79* | -16 | 52* | 24* | -26
SMILES | STAT1 inh | Platelet DG rel | PPC-1+TRAIL kill | Hep lipid drop | STAT3 inh-1 | TAG inh | STAT3 inh-2 | NFkB inh STAT3ct | STAT1 inh STAT3c
N#Cc1cc2c(nc1SC1CC(=O)N(c3ccccc3)C1=O)CCC2 (stereo unspecified) | 26 | . | -6 | 9 | 64* | . | 27 | 41* | -41
O=C(O)CNS(=O)(=O)c1ccc(Br)s1 | 3 | 15 | 26 | -12 | -2 | -4 | . | . | .
CC(C)(C)c1ccc(/C=N/Nc2cccc(C(=O)O)c2)cc1 | 38* | 10 | 12 | 7 | 46* | 0 | . | . | .
CCCc1cc2c(cc1N(C)S(=O)(=O)c1ccccc1)OCO2 | . | . | . | . | . | -24 | . | . | .
COc1cc([C@H]2c3[nH]c4ccccc4c3C[C@H]3C(=O)N4[C@@H](c5cc(OC)c(OC)c(OC)c5)c5[nH]c6ccccc6c5C[C@H]4C(=O)N23)cc(OC)c1OC | -5 | -1 | 9 | 44 | -8 | 50* | . | . | .
CCc1c(C)nc2ncnn2c1NCCc1ccc(Cl)cc1 | 23 | -1 | 0 | -16 | 54* | -32 | 59* | 16* | 25*
COc1ccc(CCNc2cc(N3CCN(C(=O)c4ccccc4F)CC3)ccc2[N+](=O)[O-])cc1OC | 8 | 18 | 21 | . | 69* | . | 84* | 37* | 19*
COc1ccc(C[C@@H]2CN3C(=NC[C@@H]3Cc3ccc(O)cc3)N2C[C@H](C)NC(=O)CCC2CCCCC2)cc1 | . | 1 | 12 | -14 | . | 45 | . | . | .
O=C(/C=C/Nc1ccc(F)cc1)c1cccs1 | 22 | -24 | . | . | 51* | -12 | -7 | -12 | -75
Cc1ccc(Oc2ccc(C(=O)NCc3ccncc3)cc2)cc1 | 21 | 0 | 18 | -23 | 52* | -19 | 44* | 11 | 7
O=C1OCC2=C1C(c1ccc3c(c1)OCO3)c1cc3c(cc1O2)OCO3 (stereo unspecified) | . | . | . | . | . | 28 | . | . | .
c1ccc(-c2cc(CSc3nc4ccccc4[nH]3)on2)cc1 | 13 | 5 | -7 | 9 | 46* | 10 | 37 | 11 | 14
COc1ccc(-c2cc(C(=O)Nc3cc(C)n(Cc4ccc(Cl)cc4)n3)no2)cc1OC | 13 | -6 | 8 | . | 74* | . | 71* | 29* | 2
Cc1cc(C(=O)COc2ccccc2C(N)=O)c(C)n1CC1CCCO1 (stereo unspecified) | 24 | 13 | 7 | 5 | 73* | -6 | 70* | 22* | 16*
CCc1nc2c(OCc3ccc(F)cc3)cccn2c1N(C)C(=O)COc1ccccc1 | . | . | . | . | . | 56 | . | . | .
COc1ccc(-c2csc(C(O)c3ccc(F)c(F)c3)n2)cc1 (stereo unspecified) | . | . | . | . | . | -30 | . | . | .
CC(=O)Nc1cccc(-c2ccnc3c2CC(C)(C(=O)Nc2ccc(C(C)C)cc2)O3)c1 (stereo unspecified) | . | . | . | . | . | -10 | . | . | .
C[C@@H](CO)NC(=O)c1[nH]cnc1C(=O)Nc1cccc(Cl)c1 | . | . | . | . | . | 6 | . | . | .
O=C(/C=C/c1ccc(OCCCF)cc1)NCc1ccc(Cl)cc1 | 5 | 2 | 5 | . | 30 | 14 | . | . | .
COc1cc(O)oc1C=Nc1ccc(C(=O)O)cc1 | -1 | 70* | 11 | 0 | 9 | 2 | . | . | .
